How the values were obtained:
Assay type in all cases: functional, cell-based
HCT-116 = assay: Cytotoxicity against human HCT116 cells after 72 hrs by crystal-violet staining-based spectrophotometric analysis; conditions: HCT-116, 72 h
Summary of the method: (§1)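 Subconfluent, exponentially growing, mycoplasma-free monolayers in RPMI 1640 + 10% FBS, 5% CO2. Cells treated 72 h with 0–500 µM (compounds in physiological serum, or in DMF at ≤3% final). Cells then PBS-washed, ethanol-fixed, stained with 1% crystal violet and eluted in 33% acetic acid, with A570 read. Triplicates, three independent experiments. IC50 taken from concentration–response curves as 50% growth inhibition.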

HT-29 = assay: Cytotoxicity against human HT-29 cells after 72 hrs by crystal-violet staining-based spectrophotometric analysis; conditions: HT-29, 72 h; summary of the method: as §1
SW480 = assay: Cytotoxicity against human SW480 cells after 72 hrs by crystal-violet staining-based spectrophotometric analysis; conditions: SW480, 72 h; summary of the method: as §1

Row | SMILES | IC50 (HCT-116) | IC50 (HT-29) | IC50 (SW480)
1 | NCCNCCn1c(=O)c2cc([N+](=O)[O-])ccc2c2cnc3cc4c(cc3c21)OCO4 | 25 µM | 43 µM | 40.7 µM
2 | NCCNCCCn1c(=O)c2cc([N+](=O)[O-])ccc2c2cnc3cc4c(cc3c21)OCO4 | 12.2 µM | 22.2 µM | 30.1 µM
3 | NCCNCCCCn1c(=O)c2cc([N+](=O)[O-])ccc2c2cnc3cc4c(cc3c21)OCO4 | 30.7 µM | 41.2 µM | 43.7 µM
4 | NCCNCCCCCn1c(=O)c2cc([N+](=O)[O-])ccc2c2cnc3cc4c(cc3c21)OCO4 | 25.2 µM | 47.6 µM | 50.7 µM
5 | NCCNCCCCCCn1c(=O)c2cc([N+](=O)[O-])ccc2c2cnc3cc4c(cc3c21)OCO4 | 15.4 µM | 30.8 µM | 24 µM

From ChEMBL document CHEMBL2434885, “cis-Dichloroplatinum(II) complexes tethered to dibenzo[c,h][1,6]naphthyridin-6-ones: synthesis and cytotoxicity in human cancer cell lines in vitro” (Eur J Med Chem, 2013)
